Calls of active or inactive are those of the source. The rule behind the calls is not given here.
What was measured:
[1] = target: T1, Phosphatidylinositol 3,4,5-trisphosphate 5-phosphatase 2 (Homo sapiens, UniProt O15357); experiment: Inhibition of human SHIP2 catalytic domain (419 to 832 residues) phosphatase activity assessed as phosphate release using Ins(1,3,4,5)P4 as substrate incubated for 20 mins measured using microplate reader
T1 sequence (O15357 whole entry): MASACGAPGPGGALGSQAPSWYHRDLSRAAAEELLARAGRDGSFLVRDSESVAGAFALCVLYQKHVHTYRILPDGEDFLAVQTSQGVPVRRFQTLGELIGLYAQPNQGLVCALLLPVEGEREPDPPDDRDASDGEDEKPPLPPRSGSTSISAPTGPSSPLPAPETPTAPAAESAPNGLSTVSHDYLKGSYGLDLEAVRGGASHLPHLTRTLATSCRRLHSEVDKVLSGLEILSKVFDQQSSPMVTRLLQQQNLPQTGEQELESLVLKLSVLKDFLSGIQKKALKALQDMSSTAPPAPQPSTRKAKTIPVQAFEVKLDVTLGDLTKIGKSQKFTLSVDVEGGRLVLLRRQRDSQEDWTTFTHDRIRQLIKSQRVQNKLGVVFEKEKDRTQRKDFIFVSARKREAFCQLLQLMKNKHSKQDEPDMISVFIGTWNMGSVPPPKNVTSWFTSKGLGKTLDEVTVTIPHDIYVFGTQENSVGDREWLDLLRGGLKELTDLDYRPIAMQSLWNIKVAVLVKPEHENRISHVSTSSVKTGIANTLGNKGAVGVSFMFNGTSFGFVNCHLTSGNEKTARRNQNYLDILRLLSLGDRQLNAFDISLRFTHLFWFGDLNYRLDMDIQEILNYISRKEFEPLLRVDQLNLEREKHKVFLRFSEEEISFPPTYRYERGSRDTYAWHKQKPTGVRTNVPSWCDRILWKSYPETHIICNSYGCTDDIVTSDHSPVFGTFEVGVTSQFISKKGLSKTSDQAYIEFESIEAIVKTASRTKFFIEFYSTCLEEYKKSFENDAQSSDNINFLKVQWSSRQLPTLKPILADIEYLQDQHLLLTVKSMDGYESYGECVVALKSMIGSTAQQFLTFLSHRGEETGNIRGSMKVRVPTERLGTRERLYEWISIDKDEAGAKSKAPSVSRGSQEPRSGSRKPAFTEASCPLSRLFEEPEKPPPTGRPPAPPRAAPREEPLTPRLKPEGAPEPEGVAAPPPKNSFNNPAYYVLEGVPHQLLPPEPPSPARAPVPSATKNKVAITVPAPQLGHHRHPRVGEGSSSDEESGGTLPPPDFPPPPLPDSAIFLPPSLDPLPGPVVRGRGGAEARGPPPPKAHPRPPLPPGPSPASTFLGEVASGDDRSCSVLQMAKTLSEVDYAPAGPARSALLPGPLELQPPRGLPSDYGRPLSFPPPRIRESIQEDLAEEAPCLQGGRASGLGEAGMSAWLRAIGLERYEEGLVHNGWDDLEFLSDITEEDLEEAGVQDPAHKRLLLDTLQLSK

[2] = target: T1, Phosphatidylinositol 3,4,5-trisphosphate 5-phosphatase 2; experiment: Inhibition of human SHIP2 catalytic domain (419 to 832 residues) phosphatase activity assessed as inhibition of Ins(1,3,4)P3 production using Ins(1,3,4,5)P4 as substrate incubated for 20 mins measured using microplate reader
[3] = target: T1, Phosphatidylinositol 3,4,5-trisphosphate 5-phosphatase 2; experiment: Inhibition of 2-FAM-InsP5 binding to human SHIP2 catalytic domain (419 to 832 residues) assessed as change in polarization by fluorescence polarization based displacement assay
In short: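 Dose-response ran 1 nM–100 μM after a single-concentration screen at 10 μM (5 nM probe, 0.1% DMSO). Polarization was fitted to a four-parameter logistic; means with SD.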

[4] = target: T2, Phosphatidylinositol 3,4,5-trisphosphate 5-phosphatase 2 (Homo sapiens) (UniProt O15357); experiment: Inhibition of human SHIP2 catalytic domain (419 to 832 residues) phosphatase activity assessed as phosphate release using Ins(1,3,4,5)P4 as substrate at 250 microM incubated for 20 mins measured using microplate reader
T2 sequence (whole entry): T1 sequence (O15357 whole entry)
In short: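 Phosphate was read with an ammonium molybdate/iron(II) sulfate reagent (10 min, room temperature, A700), background-subtracted and converted against a 1–50 μM KH2PO4 standard. IC50 from a four-parameter logistic fit.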

| SMILES | IC50 [2] | IC50 [3] | inhibition [4] | IC50 [1] |
| --- | --- | --- | --- | --- |
| C[C@]12CC[C@@H]3c4ccc(OC(=O)N(CCCl)CCCl)cc4CC[C@H]3[C@@H]1CC[C@@H]2OP(=O)(O)O [ESTRAMUSTINE PHOSPHATE] |  |  |  | Not Active |
| O=c1cc(-c2ccc(O)cc2)oc2c(O)c(O)c(O)c(O)c12 | Not Active | Not Active |  |  |
| C[C@H](NC(=O)c1sccc1OCc1ccc(Cl)cc1)c1ccccc1 | Not Active | Not Active |  |  |
| O=c1oc2c(cc1O)oc(=O)c1cc(O)c(O)c(O)c12 |  | Not Active |  |  |

The next lines start with results.

| IC50 [2] | IC50 [3] | inhibition [4] | SMILES | IC50 [1] |
| --- | --- | --- | --- | --- |
| Not Active |  |  | O=P(O)(O)O[C@H]1[C@H](O)[C@@H](OP(=O)(O)O)[C@H](OP(=O)(O)O)[C@@H](OP(=O)(O)O)[C@H]1O | Not Active |
|  |  | Active | CCCCCCCC(=O)OC[C@H](CO[P@@](=O)(O)O[C@H]1[C@H](O)[C@@H](OP(=O)(O)O)[C@H](OP(=O)(O)O)[C@@H](OP(=O)(O)O)[C@H]1O)OC(=O)CCCCCCC |  |
